Laboratory results published in ChEMBL document CHEMBL3351385, “Synthesis and preliminary mechanistic evaluation of 5-(p-tolyl)-1-(quinolin-2-yl)pyrazole-3-carboxylic acid amides with potent antiproliferative activity on human cancer cell lines” (Eur J Med Chem, 2014).
Calls of active or inactive are those of the source. The calls are words filed in the database; no cut-off is given here.

Experiments:
[1] = biological target: Tyrosine-protein kinase BTK (Homo sapiens) (UniProt Q06187); experiment: Inhibition of BTK (unknown origin) assessed as remaining enzyme activity at 10 uM by radioactive [33P]-ATP filter binding assay
Summary of the method: (§1)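 A single 10 µM concentration was tested across a 140-kinase panel. Activity was measured by a radioactive 33P-ATP filter-binding assay run at the International Center for Kinase Profiling, University of Dundee.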

[2] = biological target: Mitogen-activated protein kinase 14 (Homo sapiens) (UniProt Q16539); experiment: Inhibition of p38alpha (unknown origin) assessed as remaining enzyme activity at 10 uM by radioactive [33P]-ATP filter binding assay
[3] = biological target: SRSF protein kinase 1 (Homo sapiens) (UniProt Q96SB4); experiment: Inhibition of SRPK1 (unknown origin) assessed as remaining enzyme activity at 10 uM by radioactive [33P]-ATP filter binding assay
[4] = biological target: Tyrosine-protein kinase CSK (Homo sapiens) (UniProt P41240); experiment: Inhibition of CSK (unknown origin) assessed as remaining enzyme activity at 10 uM by radioactive [33P]-ATP filter binding assay; summary of the method: as §1
[5] = biological target: Serine/threonine-protein kinase SIK2 (Homo sapiens) (UniProt Q9H0K1); experiment: Inhibition of SIK2 (unknown origin) assessed as remaining enzyme activity at 10 uM by radioactive [33P]-ATP filter binding assay
[6] = biological target: Mitogen-activated protein kinase kinase kinase kinase 2 (Homo sapiens) (UniProt Q12851); experiment: Inhibition of GCK (unknown origin) assessed as remaining enzyme activity at 10 uM by radioactive [33P]-ATP filter binding assay
[7] = biological target: Ephrin type-B receptor 2 (Homo sapiens) (UniProt P29323); experiment: Inhibition of EPHB2 (unknown origin) assessed as remaining enzyme activity at 10 uM by radioactive [33P]-ATP filter binding assay; summary of the method: as §1
[8] = biological target: MAP kinase-activated protein kinase 3 (Homo sapiens) (UniProt Q16644); experiment: Inhibition of MAPKAPK3 (unknown origin) assessed as remaining enzyme activity at 10 uM by radioactive [33P]-ATP filter binding assay
[9] = biological target: Insulin-like growth factor 1 receptor (Homo sapiens) (UniProt P08069); experiment: Inhibition of IGF1R (unknown origin) assessed as remaining enzyme activity at 10 uM by radioactive [33P]-ATP filter binding assay
[10] = biological target: Inhibitor of nuclear factor kappa-B kinase subunit epsilon (Homo sapiens) (UniProt Q14164); experiment: Inhibition of IKKepsilon (unknown origin) assessed as remaining enzyme activity at 10 uM by radioactive [33P]-ATP filter binding assay
[11] = biological target: Mitogen-activated protein kinase kinase kinase 7, TAK1 (Homo sapiens) (UniProt O43318); experiment: Inhibition of TAK1 (unknown origin) assessed as remaining enzyme activity at 10 uM by radioactive [33P]-ATP filter binding assay
[12] = biological target: Eukaryotic elongation factor 2 kinase (Homo sapiens) (UniProt O00418); experiment: Inhibition of EF2K (unknown origin) assessed as remaining enzyme activity at 10 uM by radioactive [33P]-ATP filter binding assay; summary of the method: as §1
[13] = biological target: Dual specificity mitogen-activated protein kinase kinase 1 (Homo sapiens) (UniProt Q02750); experiment: Inhibition of MKK1 (unknown origin) assessed as remaining enzyme activity at 10 uM by radioactive [33P]-ATP filter binding assay
[14] = biological target: Tyrosine-protein kinase JAK2 (Homo sapiens) (UniProt O60674); experiment: Inhibition of JAK2 (unknown origin) assessed as remaining enzyme activity at 10 uM by radioactive [33P]-ATP filter binding assay
[15] = biological target: Mitogen-activated protein kinase kinase kinase kinase 5 (Homo sapiens) (UniProt Q9Y4K4); experiment: Inhibition of MAP4K5 (unknown origin) assessed as remaining enzyme activity at 10 uM by radioactive [33P]-ATP filter binding assay
[16] = biological target: Mitogen-activated protein kinase 12 (Homo sapiens) (UniProt P53778); experiment: Inhibition of p38gamma (unknown origin) assessed as remaining enzyme activity at 10 uM by radioactive [33P]-ATP filter binding assay
Summary of the method: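 Single-concentration screen against a 140-kinase panel. Done by the International Center for Kinase Profiling, University of Dundee, with a radioactive 33P-ATP filter-binding read-out.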

Tubulin (Homo sapiens) = Tubulin (Homo sapiens) (UniProt P68371+Q9H4B7+P0DPH7+P68366+Q13509+Q71U36+P04350+Q3ZCM7+P07437+P68363+Q9BQE3+Q6PEY2+Q13885+Q9BVA1+Q9BUF5); experiment: Inhibition of tubulin polymerization (unknown origin); type: protein-complex assay
Huh-7 = experiment: Induction of autophagy in human HuH7 cells assessed as increase in LC3-2 formation at cytotoxic IC50 level after 72 hrs by Western blotting method; type: functional, cell-based
[17] = biological target: Serine/threonine-protein kinase BRSK1 (Homo sapiens) (UniProt Q8TDC3); experiment: Inhibition of BRSK1 (unknown origin) assessed as remaining enzyme activity at 10 uM by radioactive [33P]-ATP filter binding assay; summary of the method: as §1
[18] = Cytotoxicity against human HCT116 cells after 72 hrs by SRB assay; type: functional, cell-based; settings: HCT-116, 72 h
Summary of the method: (§2)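 Cells kept in DMEM with 10% FCS and penicillin/streptomycin at 37°C, 5% CO2. 2000–3000 cells/well were seeded, and medium was refreshed the next day. DMSO solutions were added over 2.5–40 µM with matched DMSO-only controls for 72 h. Cells were then TCA-fixed, stained with 0.4% SRB in 1% acetic acid, solubilized in 10 mM Tris pH 8 and read at 515 nm. Data were normalized to DMSO wells and expressed as mean ±SD.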

[19] = biological target: Ephrin type-A receptor 2 (Homo sapiens) (UniProt P29317); experiment: Inhibition of EPHA2 (unknown origin) assessed as remaining enzyme activity at 10 uM by radioactive [33P]-ATP filter binding assay; summary of the method: as §1
[20] = biological target: Calcium/calmodulin-dependent protein kinase type 1 (Homo sapiens) (UniProt Q14012); experiment: Inhibition of CAMK1 (unknown origin) assessed as remaining enzyme activity at 10 uM by radioactive [33P]-ATP filter binding assay; summary of the method: as §1
MCF7 = experiment: Cytotoxicity against human MCF7 cells after 72 hrs by SRB assay; type: functional, cell-based; settings: MCF7, 72 h; summary of the method: as §2
[21] = biological target: CDK2/Cyclin A2 (Homo sapiens) (UniProt P24941+P20248); experiment: Inhibition of CDK2/Cyclin A (unknown origin) assessed as remaining enzyme activity at 10 uM by radioactive [33P]-ATP filter binding assay; type: protein-complex assay; summary of the method: as §1
[22] = biological target: Homeodomain-interacting protein kinase 2 (Homo sapiens) (UniProt Q9H2X6); experiment: Inhibition of HIPK2 (unknown origin) assessed as remaining enzyme activity at 10 uM by radioactive [33P]-ATP filter binding assay
[23] = Induction of cell cycle arrest in human HuH7 cells assessed as accumulation at G2/M phase at cytotoxic IC50 level after 48 hrs by propidium iodide staining based FACS method; type: functional, Huh-7
Summary of the method: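 Huh7 cells were seeded at 150,000–300,000 per 100-mm dish and left 24 h. […] Cells were stained with a propidium iodide-containing cell cycle reagent, and subG1, G0/G1, S and G2/M fractions were scored by flow cytometry.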

[24] = biological target: Tyrosine-protein kinase SYK (Homo sapiens) (UniProt P43405); experiment: Inhibition of SYK (unknown origin) assessed as remaining enzyme activity at 10 uM by radioactive [33P]-ATP filter binding assay

Chain of Serine/threonine-protein kinase SIK2 (Homo sapiens) (Q9H0K1 whole entry, looked up): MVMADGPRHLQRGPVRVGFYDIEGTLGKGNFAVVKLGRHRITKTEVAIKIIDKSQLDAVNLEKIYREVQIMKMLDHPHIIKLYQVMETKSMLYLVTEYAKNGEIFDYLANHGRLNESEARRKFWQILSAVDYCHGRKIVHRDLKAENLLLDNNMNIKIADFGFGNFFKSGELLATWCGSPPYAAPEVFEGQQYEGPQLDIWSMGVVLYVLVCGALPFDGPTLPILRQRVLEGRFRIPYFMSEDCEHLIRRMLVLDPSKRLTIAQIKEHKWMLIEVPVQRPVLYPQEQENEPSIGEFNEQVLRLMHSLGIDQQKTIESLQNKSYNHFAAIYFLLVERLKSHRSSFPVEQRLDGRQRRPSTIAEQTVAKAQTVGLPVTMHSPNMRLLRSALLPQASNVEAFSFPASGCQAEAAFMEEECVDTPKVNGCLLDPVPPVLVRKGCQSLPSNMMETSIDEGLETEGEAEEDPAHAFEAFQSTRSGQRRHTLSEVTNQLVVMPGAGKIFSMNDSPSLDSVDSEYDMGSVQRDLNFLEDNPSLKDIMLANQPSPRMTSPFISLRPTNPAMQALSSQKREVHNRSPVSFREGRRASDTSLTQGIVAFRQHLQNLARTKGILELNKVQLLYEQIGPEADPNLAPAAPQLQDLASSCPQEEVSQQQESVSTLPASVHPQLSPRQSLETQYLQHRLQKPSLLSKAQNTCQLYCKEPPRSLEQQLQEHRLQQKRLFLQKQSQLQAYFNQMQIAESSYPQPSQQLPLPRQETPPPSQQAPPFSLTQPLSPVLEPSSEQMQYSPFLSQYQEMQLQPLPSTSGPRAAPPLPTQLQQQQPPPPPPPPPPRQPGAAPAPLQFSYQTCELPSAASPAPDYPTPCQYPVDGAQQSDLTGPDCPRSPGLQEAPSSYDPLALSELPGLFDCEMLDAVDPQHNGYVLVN
Chain of Mitogen-activated protein kinase 12 (Homo sapiens) (P53778 whole entry): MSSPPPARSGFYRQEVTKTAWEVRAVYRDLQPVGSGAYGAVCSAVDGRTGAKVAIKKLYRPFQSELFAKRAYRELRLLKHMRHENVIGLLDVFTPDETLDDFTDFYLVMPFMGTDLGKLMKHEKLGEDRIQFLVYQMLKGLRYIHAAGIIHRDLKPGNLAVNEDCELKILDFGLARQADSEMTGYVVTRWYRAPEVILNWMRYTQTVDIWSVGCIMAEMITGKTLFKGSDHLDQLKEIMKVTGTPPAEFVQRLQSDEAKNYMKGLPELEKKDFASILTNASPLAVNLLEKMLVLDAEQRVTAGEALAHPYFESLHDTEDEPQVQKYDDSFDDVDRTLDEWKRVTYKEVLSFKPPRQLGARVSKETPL
Chain of Inhibitor of nuclear factor kappa-B kinase subunit epsilon (Homo sapiens) (Q14164 whole entry): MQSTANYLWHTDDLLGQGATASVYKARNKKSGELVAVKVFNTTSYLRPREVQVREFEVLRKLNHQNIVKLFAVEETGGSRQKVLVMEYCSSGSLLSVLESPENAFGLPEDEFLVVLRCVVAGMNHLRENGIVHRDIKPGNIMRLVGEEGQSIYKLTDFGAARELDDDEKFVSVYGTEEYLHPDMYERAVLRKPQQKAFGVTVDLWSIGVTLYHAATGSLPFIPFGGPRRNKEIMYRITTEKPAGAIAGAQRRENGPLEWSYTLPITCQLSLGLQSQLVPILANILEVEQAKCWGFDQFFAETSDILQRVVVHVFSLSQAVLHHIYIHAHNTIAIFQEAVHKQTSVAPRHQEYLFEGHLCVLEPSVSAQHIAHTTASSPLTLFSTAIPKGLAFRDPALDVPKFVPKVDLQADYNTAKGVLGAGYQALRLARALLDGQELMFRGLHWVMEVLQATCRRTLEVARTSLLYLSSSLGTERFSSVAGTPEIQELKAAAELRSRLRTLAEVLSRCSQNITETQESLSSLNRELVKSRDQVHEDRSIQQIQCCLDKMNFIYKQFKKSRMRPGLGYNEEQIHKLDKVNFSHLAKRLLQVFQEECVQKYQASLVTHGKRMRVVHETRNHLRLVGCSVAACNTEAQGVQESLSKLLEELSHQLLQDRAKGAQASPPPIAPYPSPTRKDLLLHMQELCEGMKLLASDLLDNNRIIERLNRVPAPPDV
Chain of Calcium/calmodulin-dependent protein kinase type 1 (Homo sapiens) (Q14012 whole entry, looked up): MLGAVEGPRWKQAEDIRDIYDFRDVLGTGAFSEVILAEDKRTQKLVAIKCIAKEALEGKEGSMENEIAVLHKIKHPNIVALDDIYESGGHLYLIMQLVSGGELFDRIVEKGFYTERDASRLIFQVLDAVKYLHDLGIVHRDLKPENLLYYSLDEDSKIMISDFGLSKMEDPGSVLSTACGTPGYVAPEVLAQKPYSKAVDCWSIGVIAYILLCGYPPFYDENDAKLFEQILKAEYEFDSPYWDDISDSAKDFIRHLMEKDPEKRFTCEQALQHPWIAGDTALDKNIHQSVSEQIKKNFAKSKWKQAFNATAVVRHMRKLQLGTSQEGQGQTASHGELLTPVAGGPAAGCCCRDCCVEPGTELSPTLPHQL
Chain of Homeodomain-interacting protein kinase 2 (Homo sapiens) (Q9H2X6 whole entry, looked up): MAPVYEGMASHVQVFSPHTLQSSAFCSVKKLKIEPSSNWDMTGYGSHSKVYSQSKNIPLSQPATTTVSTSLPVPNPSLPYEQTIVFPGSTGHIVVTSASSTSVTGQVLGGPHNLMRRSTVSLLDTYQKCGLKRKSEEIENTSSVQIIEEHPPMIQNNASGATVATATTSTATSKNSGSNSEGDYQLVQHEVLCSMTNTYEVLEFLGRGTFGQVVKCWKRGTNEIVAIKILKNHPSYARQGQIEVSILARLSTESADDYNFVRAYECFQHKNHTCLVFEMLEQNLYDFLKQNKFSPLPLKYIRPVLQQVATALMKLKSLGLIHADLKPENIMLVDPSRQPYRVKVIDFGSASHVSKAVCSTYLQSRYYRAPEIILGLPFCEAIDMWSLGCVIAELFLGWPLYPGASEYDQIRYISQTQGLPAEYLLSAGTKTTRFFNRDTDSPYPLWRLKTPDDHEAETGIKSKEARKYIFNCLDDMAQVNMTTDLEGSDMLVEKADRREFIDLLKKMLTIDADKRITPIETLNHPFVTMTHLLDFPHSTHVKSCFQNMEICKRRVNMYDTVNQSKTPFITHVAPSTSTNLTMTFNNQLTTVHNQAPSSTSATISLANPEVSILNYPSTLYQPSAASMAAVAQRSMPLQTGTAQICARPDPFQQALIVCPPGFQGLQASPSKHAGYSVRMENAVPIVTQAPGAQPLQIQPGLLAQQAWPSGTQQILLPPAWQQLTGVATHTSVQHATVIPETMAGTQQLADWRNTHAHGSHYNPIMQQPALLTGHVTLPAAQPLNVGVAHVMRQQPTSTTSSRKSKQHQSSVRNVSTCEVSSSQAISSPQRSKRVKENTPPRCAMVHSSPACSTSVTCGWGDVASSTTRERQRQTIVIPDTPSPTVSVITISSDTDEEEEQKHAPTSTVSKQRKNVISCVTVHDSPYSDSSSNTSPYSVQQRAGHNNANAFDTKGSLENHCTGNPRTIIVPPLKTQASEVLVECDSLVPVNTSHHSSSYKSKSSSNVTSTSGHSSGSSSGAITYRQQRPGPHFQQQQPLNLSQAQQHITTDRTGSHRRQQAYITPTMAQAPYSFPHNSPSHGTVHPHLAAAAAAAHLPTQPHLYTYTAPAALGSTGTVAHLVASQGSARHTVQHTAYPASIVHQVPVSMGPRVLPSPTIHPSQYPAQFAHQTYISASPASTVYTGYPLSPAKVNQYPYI
Chain of Serine/threonine-protein kinase BRSK1 (Homo sapiens) (Q8TDC3 whole entry): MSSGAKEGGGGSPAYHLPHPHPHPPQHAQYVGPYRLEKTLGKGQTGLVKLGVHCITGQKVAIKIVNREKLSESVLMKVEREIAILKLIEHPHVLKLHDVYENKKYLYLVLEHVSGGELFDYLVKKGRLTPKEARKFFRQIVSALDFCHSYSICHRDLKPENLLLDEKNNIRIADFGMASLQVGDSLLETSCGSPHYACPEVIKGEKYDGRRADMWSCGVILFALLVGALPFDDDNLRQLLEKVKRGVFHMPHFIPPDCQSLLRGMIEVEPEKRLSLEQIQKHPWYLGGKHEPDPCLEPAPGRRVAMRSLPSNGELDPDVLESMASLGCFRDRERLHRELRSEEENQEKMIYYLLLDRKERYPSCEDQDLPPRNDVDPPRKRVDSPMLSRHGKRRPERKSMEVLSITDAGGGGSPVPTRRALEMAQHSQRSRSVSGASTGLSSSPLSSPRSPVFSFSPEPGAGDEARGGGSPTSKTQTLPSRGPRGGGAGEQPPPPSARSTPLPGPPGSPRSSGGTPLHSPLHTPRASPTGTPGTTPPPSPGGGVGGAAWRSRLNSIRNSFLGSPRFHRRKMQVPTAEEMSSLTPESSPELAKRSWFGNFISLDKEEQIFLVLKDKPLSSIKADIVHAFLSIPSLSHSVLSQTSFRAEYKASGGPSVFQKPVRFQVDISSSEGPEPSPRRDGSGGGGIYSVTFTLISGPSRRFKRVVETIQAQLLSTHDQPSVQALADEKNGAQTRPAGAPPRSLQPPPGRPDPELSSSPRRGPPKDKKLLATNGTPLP
Chain of Tyrosine-protein kinase BTK (Homo sapiens) (Q06187 whole entry): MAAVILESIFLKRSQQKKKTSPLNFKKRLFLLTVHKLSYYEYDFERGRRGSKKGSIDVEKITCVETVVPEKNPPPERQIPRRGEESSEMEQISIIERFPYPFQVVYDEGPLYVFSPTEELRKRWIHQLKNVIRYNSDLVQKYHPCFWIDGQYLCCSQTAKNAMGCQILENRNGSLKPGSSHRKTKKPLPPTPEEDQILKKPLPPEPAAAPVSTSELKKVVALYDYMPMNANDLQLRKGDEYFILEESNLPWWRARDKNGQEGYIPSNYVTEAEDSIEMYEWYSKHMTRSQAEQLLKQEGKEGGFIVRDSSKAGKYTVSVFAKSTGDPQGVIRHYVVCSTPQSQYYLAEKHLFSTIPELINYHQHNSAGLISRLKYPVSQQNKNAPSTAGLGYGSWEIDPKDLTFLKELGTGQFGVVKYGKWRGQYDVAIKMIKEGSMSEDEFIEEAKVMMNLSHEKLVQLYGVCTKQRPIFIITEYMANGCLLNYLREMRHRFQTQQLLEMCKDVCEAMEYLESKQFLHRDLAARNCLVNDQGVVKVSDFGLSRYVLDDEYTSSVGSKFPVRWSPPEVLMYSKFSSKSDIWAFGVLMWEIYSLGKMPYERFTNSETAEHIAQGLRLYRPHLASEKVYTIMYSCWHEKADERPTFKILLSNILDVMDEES

`Cc1ccc(-c2cc(C(=O)Nc3ccnc(Cl)c3)nn2-c2ccc3ccccc3n2)cc1` gave an Activity [1] of 92%, an Activity [2] of 95% and an Activity [3] of 104%. The Activity [4] was 109%, the Activity [5] was 106% and the Activity [6] was 112%. It also gave an Activity [7] of 114%, an Activity [8] of 94% and an Activity [9] of 98%. For the same compound, the Activity [10] was 112%, the Activity [11] was 91% and the Activity [12] was 97%. For the same compound, the Activity [13] was 95%, the Activity [14] was 99% and the Activity [15] was 87%. For the same compound, the Activity [16] was 107%, the inhibition (Tubulin (Homo sapiens)) was “inactive” and the Activity (Huh-7) was “inactive”. It also gave an Activity [17] of 108%, an IC50 [18] of 1100 nM and an Activity [19] of 111%. The Activity [20] was 113%, the IC50 (MCF7) was 3300 nM and the Activity [21] was 102%. It also gave an Activity [22] of 124%, an Activity [23] of 27.8% and an Activity [24] of 97%.
